Drawing on the array DNA melting data of Ke et al. (doi:10.1101/2024.01.08.574731), this text covers Tm and folding enthalpy for 57 sequences.

A short description of series [1]: melting temperature; fluorescence melt of hairpins on a sequencing array, two-state fit, raised by 9.35 °C to match UV melts. Particulars: sodium 0.088 M. A digest of the protocol:
(§1)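 Folding enthalpy and melting temperature come from bootstrapped two-state fits to Cy3 fluorescence of library hairpins carrying annealed Cy3 and quencher oligos on a sequenced MiSeq flow cell. Imaging was done in 50 mM Na-HEPES pH 8.0, 25 mM NaCl, stepping by 2.5 °C up to 60 °C, and signals were normalised to pre-quench Cy3 and to control constructs. Results of four replicates were combined by inverse variance, and fitted temperatures were raised by 9.35 °C to match UV melts.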

Series [2] can be described thus: folding enthalpy; higher = less favourable; fluorescence melt of hairpins on a sequencing array, two-state fit. Particulars: sodium 0.088 M. A digest of the protocol:
as §1

For the sequence GATCATCAATATGATC ((((((....)))))), the Tm in series [1] is 45 °C. Further, the folding enthalpy in series [2] was -35 kcal/mol.

For the sequence GATCATCAGAATGATC ((((((....)))))), in series [1], the Tm came to 46.9 °C. Further, the folding enthalpy in series [2] is -22.6 kcal/mol.

As to GATCATCAGTATGATC ((((((....)))))), in series [1], the Tm was 45.8 °C. Further, the folding enthalpy in series [2] is -29.4 kcal/mol.

With GATCATCATGATGATC ((((((....)))))), the Tm in series [1] was determined as 53.8 °C. Also, in series [2], the folding enthalpy was -38 kcal/mol.

Regarding GATCATCCAATGATC ((((((...)))))), the Tm in series [1] was found to be 46.9 °C. The folding enthalpy in series [2] was -31.4 kcal/mol.

Take GATCATCCCATGATC ((((((...)))))): in series [1], the Tm amounted to 50.4 °C. Moreover, in series [2], the folding enthalpy was -38.4 kcal/mol.

GATCATCCCGATGATC ((((((....)))))): the Tm in series [1] stood at 52.1 °C. Further, the folding enthalpy in series [2] was -51.9 kcal/mol.

Take GATCATCCGGATGATC ((((((....)))))): the Tm in series [1] turned out to be 54.8 °C. For the same sequence, in series [2], the folding enthalpy is -52.5 kcal/mol.

With GATCATCGATATGATC ((((((....)))))), the Tm in series [1] was determined as 45.3 °C. Further, in series [2], the folding enthalpy was -29.4 kcal/mol.

In the case of GATCATCGCAATGATC ((((((....)))))), in series [1], the Tm was determined as 48.3 °C. Further, the folding enthalpy in series [2] was -39.1 kcal/mol.

On to GATCATCGGAATGATC ((((((....)))))), for which the Tm in series [1] worked out at 45.8 °C. In addition, the folding enthalpy in series [2] was -38.9 kcal/mol.

Regarding GATCATCGTTATGATC ((((((....)))))), the Tm in series [1] stood at 47.2 °C. For the same sequence, the folding enthalpy in series [2] is -32.4 kcal/mol.

For the sequence GATCATCTAATGATC ((((((...)))))), the Tm in series [1] is 47.2 °C. In addition, the folding enthalpy in series [2] is -34.5 kcal/mol.

For the sequence GATCATCTATATGATC ((((((....)))))), the Tm in series [1] amounted to 47.9 °C. Further, the folding enthalpy in series [2] was -36.2 kcal/mol.

On to GATCATCTCATGATC ((((((...)))))), for which the Tm in series [1] is 50 °C. In addition, in series [2], the folding enthalpy is -37.7 kcal/mol.

With GATCATCTCCATGATC ((((((....)))))), the Tm in series [1] turned out to be 46.8 °C. Besides, the folding enthalpy in series [2] was -32.9 kcal/mol.

Turning to GATCATCTCGATGATC ((((((....)))))), the Tm in series [1] is 54.6 °C. For the same sequence, the folding enthalpy in series [2] was -50.6 kcal/mol.

On to GATCATCTTCATGATC ((((((....)))))), for which the Tm in series [1] is 47.3 °C. For the same sequence, the folding enthalpy in series [2] is -37.2 kcal/mol.

For GATCATCTTGATGATC ((((((....)))))), in series [1], the Tm came to 57.2 °C. For the same sequence, the folding enthalpy in series [2] was -43.4 kcal/mol.

GATCATGAAGATGATC ((((((....)))))): in series [1], the Tm was 50.3 °C. Further, the folding enthalpy in series [2] is -34.9 kcal/mol.

As to GATCATGAGAATGATC ((((((....)))))), in series [1], the Tm came to 49.7 °C. Moreover, the folding enthalpy in series [2] was -36.5 kcal/mol.

On to GATCATGAGTATGATC ((((((....)))))), for which the Tm in series [1] is 46.7 °C. The folding enthalpy in series [2] was -31.1 kcal/mol.

GATCATGCTGATGATC ((((((....)))))): in series [1], the Tm is 47.3 °C. Moreover, the folding enthalpy in series [2] was -38.5 kcal/mol.

GATCATGGAAACATGACC (.(((((....))))).): the Tm in series [1] stood at 36.1 °C. The folding enthalpy in series [2] was -17.4 kcal/mol.

For the sequence GATCATGGAATGATC ((((((...)))))), the Tm in series [1] stood at 56.5 °C. For the same sequence, the folding enthalpy in series [2] is -39.3 kcal/mol.

As to GATCATGGAGATGATC ((((((....)))))), the Tm in series [1] was 49.7 °C. The folding enthalpy in series [2] is -37.5 kcal/mol.

On to GATCATGGGAATGATC ((((((....)))))), for which the Tm in series [1] worked out at 51.8 °C. Moreover, the folding enthalpy in series [2] is -36.8 kcal/mol.

GATCATGGGTATGATC ((((((....)))))): in series [1], the Tm came to 46.7 °C. The folding enthalpy in series [2] is -34.6 kcal/mol.

Take GATCATGTGATGATC ((((((...)))))): the Tm in series [1] is 47.2 °C. The folding enthalpy in series [2] is -31.4 kcal/mol.

In the case of GATCATGTTCATGATC ((((((....)))))), the Tm in series [1] came to 52.5 °C. The folding enthalpy in series [2] was -43.1 kcal/mol.

With GATCATTAAAATGATC ((((((....)))))), in series [1], the Tm was 45.2 °C. For the same sequence, the folding enthalpy in series [2] is -29.5 kcal/mol.

Regarding GATCATTACATGATC ((((((...)))))), the Tm in series [1] came to 50.2 °C. The folding enthalpy in series [2] was -33.8 kcal/mol.

Turning to GATCATTACCATGATC ((((((....)))))), the Tm in series [1] amounted to 46.8 °C. In series [2], the folding enthalpy was -35.3 kcal/mol.

Regarding GATCATTAGGATGATC ((((((....)))))), the Tm in series [1] came out at 47.8 °C. Moreover, in series [2], the folding enthalpy is -35.3 kcal/mol.

For GATCATTAGTATGATC ((((((....)))))), the Tm in series [1] is 45.2 °C. In series [2], the folding enthalpy was -31.8 kcal/mol.

Take GATCATTATAATGATC ((((((....)))))): the Tm in series [1] is 49.7 °C. The folding enthalpy in series [2] is -33.1 kcal/mol.

Turning to GATCATTCACATGATC ((((((....)))))), in series [1], the Tm is 46.6 °C. In addition, the folding enthalpy in series [2] was -39.8 kcal/mol.

Consider GATCATTCCTATGATC ((((((....)))))), for which the Tm in series [1] came out at 49.7 °C. The folding enthalpy in series [2] is -31.5 kcal/mol.

Take GATCATTCGATGATC ((((((...)))))): in series [1], the Tm turned out to be 47.2 °C. In addition, the folding enthalpy in series [2] was -35.8 kcal/mol.

As to GATCATTCGCATGATC ((((((....)))))), the Tm in series [1] is 47.5 °C. Also, the folding enthalpy in series [2] was -34 kcal/mol.

Turning to GATCATTCGGATGATC ((((((....)))))), the Tm in series [1] was found to be 48.1 °C. Also, the folding enthalpy in series [2] is -35.5 kcal/mol.

On to GATCATTCTAATGATC ((((((....)))))), for which, in series [1], the Tm turned out to be 49.4 °C. In addition, the folding enthalpy in series [2] is -31.9 kcal/mol.

Consider GATCATTCTGATGATC ((((((....)))))), for which, in series [1], the Tm worked out at 49.5 °C. In series [2], the folding enthalpy was -39.7 kcal/mol.

As to GATCATTGCCATGATC ((((((....)))))), the Tm in series [1] was 46.4 °C. Further, the folding enthalpy in series [2] is -39.3 kcal/mol.

With GATCATTGGATGATC ((((((...)))))), the Tm in series [1] was 44.8 °C. Moreover, the folding enthalpy in series [2] was -31.7 kcal/mol.

Turning to GATCATTTGGATGATC ((((((....)))))), the Tm in series [1] stood at 48.5 °C. Further, the folding enthalpy in series [2] is -36.9 kcal/mol.

GATCATTTTCATGATC ((((((....)))))): the Tm in series [1] was determined as 47.6 °C. Besides, the folding enthalpy in series [2] is -31.1 kcal/mol.

Regarding GATCCAAAATGGATC ((((((...)))))), the Tm in series [1] was determined as 48.9 °C. Further, the folding enthalpy in series [2] is -31.5 kcal/mol.

In the case of GATCCAAAGCTGGATC ((((((....)))))), the Tm in series [1] amounted to 47.2 °C. Also, the folding enthalpy in series [2] is -36.3 kcal/mol.

With GATCCAAAGGTGGATC ((((((....)))))), in series [1], the Tm came out at 47 °C. In series [2], the folding enthalpy is -26.1 kcal/mol.

Turning to GATCCAAAGTGGATC ((((((...)))))), the Tm in series [1] was found to be 48.8 °C. For the same sequence, the folding enthalpy in series [2] is -30.9 kcal/mol.

In the case of GATCCAAATTTGGATC ((((((....)))))), the Tm in series [1] is 52.9 °C. In addition, in series [2], the folding enthalpy is -36.1 kcal/mol.

On to GATCCAACCCTGGATC ((((((....)))))), for which the Tm in series [1] turned out to be 48.3 °C. Moreover, in series [2], the folding enthalpy was -29 kcal/mol.

GATCCAACGGTGGATC ((((((....)))))): the Tm in series [1] is 49 °C. Further, the folding enthalpy in series [2] is -43.3 kcal/mol.

Turning to GATCCAACTTTGGATC ((((((....)))))), in series [1], the Tm was 51 °C. Besides, the folding enthalpy in series [2] is -43.3 kcal/mol.

GATCCAAGAGTGGATC ((((((....)))))): the Tm in series [1] was determined as 46 °C. In addition, the folding enthalpy in series [2] was -28.6 kcal/mol.

Regarding GATCCAATATGGATC ((((((...)))))), the Tm in series [1] was 51.3 °C. The folding enthalpy in series [2] is -38.7 kcal/mol.
